High-throughput results as filed in PubChem.
PG9 binder – small molecules binding HIV-1 gp120 antibody PG9; TR-FRET gp120-PG9 antibody binding; inhibition, % at 6.7 µM; AID 624416; hit rate 0.43% among 360,000; in the data active = inhibition above about 8.5%
NR2E3 ag-1 – agonists of human NR2E3 nuclear receptor; hit rate 0.35% among 360,000; Q9Y5X4; inhibition of corepressor binding, % at 3.98 µM; CHO-S Gal4-NCOR/VP16-NR2E3 two-hybrid, luciferase;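 active = inhibition above the mean of all tested compounds plus 3 SD, cut at about 70% in these data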;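 also: 0% = DMSO with NR2E3 transfected cells and 100% = cells lacking NR2E3 construct; higher means lower luciferase signal from less NR2E3 corepressor binding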
Target sequence (Q9Y5X4 whole entry, looked up, the tested form may be a part): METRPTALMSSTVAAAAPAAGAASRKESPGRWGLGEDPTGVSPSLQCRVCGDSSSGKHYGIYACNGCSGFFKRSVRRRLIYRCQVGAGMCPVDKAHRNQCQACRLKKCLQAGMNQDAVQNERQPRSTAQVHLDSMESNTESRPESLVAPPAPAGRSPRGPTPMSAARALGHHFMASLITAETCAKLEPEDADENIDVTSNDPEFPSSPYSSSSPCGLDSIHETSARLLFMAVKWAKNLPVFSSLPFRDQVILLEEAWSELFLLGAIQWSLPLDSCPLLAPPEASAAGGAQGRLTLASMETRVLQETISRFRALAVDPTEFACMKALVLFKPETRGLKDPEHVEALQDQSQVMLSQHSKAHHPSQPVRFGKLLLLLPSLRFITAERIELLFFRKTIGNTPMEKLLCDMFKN
NR1D1 modulator – modulators of human Rev-erb alpha DNA binding; P20393; Rev-erbα–FITC-DNA binding, fluorescence polarization, 90 min; activity, % at 10 µM; hit rate 0.79% among 370,000;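 active = activity above about 14%, limit read from the data; passing the limit was not always enough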;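 also: 0% = DMSO wells with 35 nM protein and 100% = DMSO wells with 750 nM protein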
NR2E3 ag-2 – NR2E3 (human) agonism; GST-NR2E3/biotin-RetCOR TR-FRET, 1536-well; inhibition of corepressor binding, % at 4.78 µM; hit rate 0.12% among 320,000;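 active = percent inhibition above the cutoff of mean plus 3 SD of all tested compounds, set per screening campaign, cut at about 20% in these data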;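 also: 0% = DMSO wells and 100% = biotin wells as full block of FRET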
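System: GST-tagged NR2E3 plus biotinylated RetCOR corepressor; Amount: 1.35 nM GST-tagged NR2E3 final; Dosing: single nominal compound dose of 4.8 µM; Schedule: 5 h incubation at 4 °C; Technique: TR-FRET with europium anti-GST and streptavidin-D2, 340 nm excitation; Controls: biotin wells as high control, 0.6% DMSO wells as low control.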
PG9 binder conf – confirmation of small molecules binding HIV-1 gp120 antibody PG9; hit rate 90% among 1,500; AID 651571; inhibition, % at 6.7 µM; TR-FRET PG9 antibody binding, biochemical; shares compounds with PG9 binder; in the data active = inhibition above about 9%
PGV04 counter – PGV04 control antibody binding, counter-screen; TR-FRET PGV04 antibody-gp120 binding, biochemical; shares compounds with PG9 binder; AID 651604; inhibition, % at 6.7 µM; hit rate 95% among 1,500; in the data active = inhibition above about 9.5%
PG9 binder DR – PG9 antibody binding, dose response. 95 tested, under 10 active. shares compounds with PG9 binder. IC50, µM. TR-FRET PG9 antibody-gp120 binding inhibition; in the data active = IC50 below about 10 µM
PGV04 DR counter – PGV04 binding, dose response counter-screen. shares compounds with PG9 binder. TR-FRET binding to control antibody PGV04. hit rate 20% among 95. IC50, µM. AID 651937
PG126 binding DR – binds control antibody PG126 in PG9 counter-screen; TR-FRET binding to antibody PG126, counterscreen; shares compounds with PG9 binder; IC50, µM; AID 651939; hit rate 20% among 95
Starred values were filed as active, the others as inactive; i = inactive; · = no result given. This is a sample that favours compounds with a hit; in the whole collection about 1.4% have one here. Rule as the data show it, unless noted: active = IC50 below about 9 µM; inactive = the rest.

SMILES	PG9 binder	NR2E3 ag-1	NR1D1 modulator	NR2E3 ag-2	PG9 binder conf	PGV04 counter	others
O=c1cc(-c2ccccc2)oc2ccc3ccccc3c12	15*	-89	13	·	16*	24*
CCCOc1ccc(C2C(C(=O)c3ccco3)=C(O)C(=O)N2CCCn2ccnc2)cc1 (centres undefined)	19*	-24	2	4	24*	28*
CC(C)[C@H](NC(=O)Cc1ccccc1)C(=O)OCc1cc(=O)n2c(n1)sc1ccccc12	9.6*	15	-9	5	17*	21*
CC(C)[C@H](NC(=O)c1ccccc1F)C(=O)Nc1nc2c(s1)CCCC2	0	-24	6	3	·	·
Cc1nc2ccccc2nc1CSc1nncs1	9.8*	-7	-1	3	6	7
N#Cc1c(-c2ccccc2)nc(SCc2cccc(Cl)c2)[nH]c1=O	8.7*	27	-6	6	14*	21*
CCc1c(C)nc2ccc(Br)cc2c1SCCC#N	11*	-28	5	13	13*	20*
CC(=O)Nc1ccc(S(=O)(=O)Nc2nc3ccccc3nc2-n2ccc(=NC(=O)c3ccc(F)cc3)cc2)cc1	41*	-2	9	0	50*	81*
CCCCCCSc1cc(-c2nc3ccc(Cl)cn3c2NC2CCCCC2)ccc1OC	0	25	11	1	·	·
COc1ccc(Cn2nnnc2C(c2cc3cccc(C)c3[nH]c2=O)N2CCOCC2)cc1 (centres undefined)	17*	-33	-4	1	16*	24*
CCn1c(=NC(=O)CCS(=O)(=O)c2ccccc2)sc2cccc(OC)c21	-1	-6	5	1	·	·
CCCNC(=O)c1cc(S(=O)(=O)N2CCc3ccccc32)ccc1F	2	-1	-3	-1	·	·
COC(=O)c1nn(-c2cccc(C(F)(F)F)c2)c(=O)cc1Sc1ccccn1	8.7*	-3	-1	1	·	·
CN(CC(=O)Nc1cccc(F)c1)C(=O)c1cn(-c2ccccc2)nc1-c1ccc(Cl)cc1	-1	3	-4	-3	·	·
CCOc1ccc(N2C(=O)CC(N3CCN(c4ccccc4OC)CC3)C2=O)cc1 (centres undefined)	0	6	7	3	·	·
O=C(NO)C1CC2C=CC1C2 (centres undefined)	-2	-13	9	3	·	·
COc1ccc(C(=O)Nc2nc3ccccc3s2)cc1	-1	-144	1	4	·	·
COc1ccc(Cl)cc1-c1n[nH]c(=S)o1	37*	-16	3	10	36*	48*
Cc1cccc(-n2c(SCC(N)=O)nc3c(c2=O)C2(CCCC2)Cc2ccccc2-3)c1	19*	1	-3	12	20*	25*
COc1cc(OC)cc(C(=O)NC2CCSC2=O)c1 (centres undefined)	15*	21	-2	3	4	39*
CC(=O)c1ccc(NC(=O)COc2ccccc2C(=O)Nc2ccc(C)cn2)cc1	26*	3	13	-1	28*	42*
O=C1C(=O)N(CCCN2CCOCC2)C(c2ccc(F)cc2)/C1=C(\O)c1ccc2c(c1)OCCO2 (centres undefined)	9.4*	-14	-4	4	21*	24*
N#Cc1c(C(F)(F)F)cc(-c2ccc(Cl)cc2)[nH]c1=O	-1	3	-1	5	·	·
COC(=O)C(CCC(=O)CN1C(=O)c2ccccc2C1=O)N1C(=O)c2ccccc2C1=O (centres undefined)	1	2	1	·	·	·
c1ccc(-n2ncc3c(NCc4ccc5c(c4)OCO5)ncnc32)cc1	2	-32	1	-1	·	·
SMILES	PG9 binder	NR2E3 ag-1	NR1D1 modulator	NR2E3 ag-2	PG9 binder conf	PGV04 counter	others
COc1ccc2[nH]c3c(=S)nc[nH]c3c2c1	50*	-23	0	-3	26*	26*	PG9 binder DR=>67;PGV04 DR counter=>67;PG126 binding DR=>67
Cc1c(NC(=O)COC(=O)Cn2cc(C(F)(F)F)ccc2=O)cccc1[N+](=O)[O-]	-2	6	1	-3	·	·
COc1ccc(CN(C)S(=O)(=O)c2nnc(NC(=O)c3cccc(OC)c3)s2)cc1	1	19	-4	4	·	·
CCOC(=O)c1ccccc1NC(=O)/C=C/c1cc(OC)c(OC)c(OC)c1	22*	-33	1	8	19*	24*
Cc1c(NC(=O)CSc2nnc(N)s2)c(=O)n(-c2ccccc2)n1C	2	1	0	1	·	·
Cc1oc2c(c(C)cc3oc(=O)c(CC(=O)NCCCN4CCCC4=O)c(C)c32)c1C	0	-11	-4	5	·	·
Cc1ccc(S(=O)(=O)N(CC(=O)NCc2ccncc2)Cc2ccc(F)cc2)cc1	1	-8	5	4	·	·
COC(=O)c1cc(-c2cccc(OC)c2)c2c(=O)[nH]c(=O)n(C)c2n1	8.8*	-30	8	-2	18*	24*
Cc1ccc(NC(=O)COC(=O)c2cc(Cl)ccc2Cl)c(Br)c1	22*	-10	4	9	31*	40*
O=C(Nc1nccs1)c1cc2sccc2n1Cc1ccc(F)cc1	9.4*	-3	16	10	15*	19*
CCOc1ccc2cc(C(=O)NCc3ccccc3)c(=N)oc2c1	40*	-37	-9	-1	15*	7	PG9 binder DR=>67;PGV04 DR counter=>67;PG126 binding DR=>67
COCc1cc(C)n(CC(=O)Nc2ccccc2OC)c(=O)c1C#N	-2	-16	2	-1	·	·
CCN(c1ccc(NC(=O)c2cccc(S(=O)(=O)N3CCN(C)CC3)c2)cc1)C(C)C	-4	-8	-1	2	·	·
O=c1oc2ccccc2c(Nc2ccccc2O)c1[N+](=O)[O-]	-1	-17	3	-2	·	·
CCN1/C(=C/c2ccc3cc(C)ccc3[n+]2C)Sc2ccc3sccc3c21	-34	66	12	·	·	·
CCOc1ccc(S(=O)(=O)Nc2nc3ccccc3nc2-n2ccc(=NC(=O)c3cccs3)cc2)cc1	20*	-14	9	5	31*	73*
COc1ccc(C(=O)COC(=O)CCN=C2NS(=O)(=O)c3ccccc32)c(OC)c1	17*	-32	2	-2	31*	45*
CCOc1ccc(Nc2nc3ccccc3n3nnnc23)cc1	2	-94	-3	4	·	·
